EBI2 block: EBI2 receptor antagonists, beta-arrestin recruitment, primary screen, cell-based, luminescence, 7a,25-OHC stimulation, uHTS. inhibition, % at 5 µM. 7a,25-OHC stimulated. 0.81% of 360,000 active. G-protein coupled receptor 183 (Homo sapiens), P32249; in the data active means inhibition above about 38%;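 further: enzyme fragment complementation signal reports receptor beta-arrestin coupling in cells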
Target sequence (P32249 whole entry, looked up, the tested form may be a part): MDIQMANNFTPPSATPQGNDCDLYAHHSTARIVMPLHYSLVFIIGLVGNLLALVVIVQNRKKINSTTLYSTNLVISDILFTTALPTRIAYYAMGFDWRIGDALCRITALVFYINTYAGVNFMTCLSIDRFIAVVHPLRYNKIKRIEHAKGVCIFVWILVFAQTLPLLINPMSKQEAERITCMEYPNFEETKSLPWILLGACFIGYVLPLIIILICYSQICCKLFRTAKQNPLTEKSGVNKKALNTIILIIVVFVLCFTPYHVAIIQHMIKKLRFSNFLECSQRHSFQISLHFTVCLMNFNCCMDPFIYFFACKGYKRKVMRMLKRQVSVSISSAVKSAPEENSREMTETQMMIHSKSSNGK
m5-HT2A agonist: mouse Htr2a agonists via beta-arrestin recruitment, primary screen, cell-based, luminescence; 5-hydroxytryptamine receptor 2A (Mus musculus), P35363; CHO-K1 mHTR2A beta-arrestin complementation; percent of 30 µM serotonin response; activation, % at 7.6 µM; 0.66% of 360,000 active;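 active means activation above a run cutoff, the mean activation of all tested compounds plus 3 SD, cut at about 14% in these data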
APJ ag: agonists of human apelin receptor APJ, primary screen, CHO-K1 cells, PathHunter beta-arrestin, luminescence | 0% DMSO wells, 100% apelin | activation, % at 20 µM | 0.11% of 330,000 active;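 active means activation more than six SD over the plate average, tested at 20 µM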
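Assay system: CHO-K1 cells stably expressing ProLink-tagged human APJ and arrestin–beta-gal acceptor. Compound dosing: 20 µM single point, 1% DMSO. Times: 16-18 h seeding, 90 min dark compound exposure, 60 min detection. Detection: beta-gal luminescence. Evaluation: APJ–arrestin association signal. Controls: negative DMSO alone, positive Apelin-13 at 10 nM.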
CXCR6 block: CXCR6 receptor inhibitors, primary screen, cell-based, beta-arrestin, luminescence, CHO-K1 PathHunter, 1536-well; C-X-C chemokine receptor type 6 (Homo sapiens), O00574; inhibition, % at 20 µM; 0.36% of 360,000 active; AID 602244, 2012; in the data active means inhibition above about 34%, passing the limit was not always enough;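 further: antagonist mode with CXCL16 agonist at 10 nM final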
Target sequence (O00574 whole entry, looked up): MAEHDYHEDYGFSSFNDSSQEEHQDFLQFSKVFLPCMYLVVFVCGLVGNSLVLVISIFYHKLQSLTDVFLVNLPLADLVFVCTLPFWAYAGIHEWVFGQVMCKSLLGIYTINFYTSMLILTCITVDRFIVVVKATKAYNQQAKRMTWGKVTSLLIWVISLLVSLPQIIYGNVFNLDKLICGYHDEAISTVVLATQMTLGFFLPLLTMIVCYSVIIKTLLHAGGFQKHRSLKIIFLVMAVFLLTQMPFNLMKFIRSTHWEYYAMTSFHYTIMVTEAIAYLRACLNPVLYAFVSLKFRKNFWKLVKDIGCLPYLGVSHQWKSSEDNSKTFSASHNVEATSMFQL
APJ antagonist: antagonists of human apelin receptor APJ, primary screen, CHO-K1 cells, beta-arrestin complementation, luminescence; P35414; inhibition, % at 20 µM; 0.32% of 330,000 active;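 active means inhibition above about 40% at 20 µM, limit read from the data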;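 further: cells challenged with 10 nM apelin-13 agonist together with compound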
CCR6 antagonist: CCR6 receptor antagonists, primary screen, cell-based, CHO-K1, luminescence, beta-arrestin, uHTS. AID 493098, 2011. CHO-K1 CCR6 PathHunter beta-arrestin, CCL20-stimulated. 0.49% of 340,000 active. inhibition, % at 20 µM;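 active means compounds whose inhibition of the agonist-driven luminescence signal at 20 µM reaches about 50%, limit read from the data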;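 further: cells stimulated with CCL20 at 14 nM final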
OPRM1 ag: OPRM1 agonists via beta-arrestin recruitment, confirmation, counter-screen for mouse HTR2A agonist project, cell-based, luminescence, single concentration | U2OS OPRM1 beta-arrestin PathHunter; DMSO 0%, DAMGO 9.3 µM 100% | shares compounds with m5-HT2A agonist | 5.3% of 2,300 active | activation, % at 9.3 µM;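 active means mean activation above the mean of DMSO-only wells plus 3 SD, cut at about 0.5% in these data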
HTR2A ag conf: mouse HTR2A agonists, beta-arrestin recruitment, confirmation, cell-based, luminescence, CHO-K1 PathHunter, triplicate | activation, % at 7.6 µM | 19% of 2,300 active | DMSO 0%, 30 µM serotonin 100% | shares compounds with m5-HT2A agonist;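 active means mean activation across triplicates above the hit threshold derived in the original primary screen, cut at about 15% in these data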
Large screens that a line does not name were inactive (follow-up assays come after a bar, where shown). Shown are actives, neighbours in structure and some others; about 2.1% of the full set was active somewhere.

CCC(/C=C1\Oc2ccc(OC)cc2N1C)=C\c1sc2ccccc2[n+]1CCCS(=O)(=O)[O-]	none (no result: APJ ag, APJ antagonist)
CN(Cc1ccccc1)C(=S)NC(=O)C1CCCCC1	none
Cc1ccc(NC(=O)c2ccc(=O)n(CC(=O)Nc3ccccc3)n2)cc1	none
CCOC(=O)c1cccnc1SCC(=O)Nc1ccc(C)cc1	m5-HT2A agonist 16 | OPRM1 ag inactive | HTR2A ag conf inactive
Clc1cccc(CN2CCC(Cc3ccccc3)CC2)c1	none
COc1ccc(/C=C/C(=O)c2ccccc2)cc1Cn1nnc2ccccc21	none
Cc1ccc(S(=O)(=O)N2CCN(C(=O)Cc3ccccc3)CC2)cc1C	none
Nc1ncnc2c1ncn2[C@@H]1O[C@H](C(=O)N2CCC[C@@H]2C(=O)OCc2ccccc2)[C@@H](O)[C@H]1O	m5-HT2A agonist 15 (no result: APJ ag, APJ antagonist, CCR6 antagonist) | OPRM1 ag inactive | HTR2A ag conf inactive
COCc1ccc(CN2CCC(n3nccc3NC(=O)C(OC)c3ccccc3)CC2)o1 (stereo not drawn)	m5-HT2A agonist 15 | OPRM1 ag inactive | HTR2A ag conf inactive
COc1cccc(Nc2nc(N)c([N+](=O)[O-])c(N3CCOCC3)n2)c1	none
O=C(Cc1ccccc1)N1CCN(C(=O)c2ccc([N+](=O)[O-])cc2)CC1	none
CCOC(=O)C1=C(COC(=O)c2ccc(Br)o2)NC(=O)NC1C (stereo not drawn)	none
O=C1c2ccccc2C(=O)N1CCc1c[nH]c2ccc(O)cc12	m5-HT2A agonist 18 | OPRM1 ag inactive | HTR2A ag conf inactive
O=C(COc1ccccc1Br)NCCC1=CCCCC1	none
Clc1ccc(CN2CCN(c3ccccc3)CC2)cn1	m5-HT2A agonist 22 | OPRM1 ag inactive | HTR2A ag conf 81
CC(C)c1nc(C#N)c(NCCCn2ccnc2)o1	none
C=C1C(=O)OC2C1C(OC(=O)C(C)=CC)CC(=C)C1C(O)C3OC3(C)C21O (stereo not drawn)	m5-HT2A agonist 16 (no result: APJ ag, APJ antagonist) | OPRM1 ag inactive | HTR2A ag conf inactive
COC(=O)c1ccc2nc(-c3ccc(C)cc3)c(Cc3ccsc3)n2c1	none (no result: APJ ag, APJ antagonist, CCR6 antagonist)
COCCc1ccc(OC2(C)CCN(Cc3cccc(OCOC)c3)C2)cc1 (stereo not drawn)	none (no result: APJ ag, APJ antagonist, CCR6 antagonist)
COc1cc([N+](=O)[O-])ccc1NC(=O)/C=C\C(=O)O	m5-HT2A agonist 22 | OPRM1 ag inactive | HTR2A ag conf inactive
Cc1ccc(NC(=O)c2ccc(S(=O)(=O)N3CCCC3)cc2)cc1	none
CSCC[C@H](NC(=O)OC(C)(C)C)C(=O)NCC1CCC(C(=O)N[C@@H](Cc2ccccc2)C(=O)O)CC1 (stereo partly drawn)	none
Cc1ccc2oc(=O)n(CCOc3ccccc3C)c2c1	none
Cc1csc(NC(=O)C2CCCN(S(=O)(=O)c3ccc4c(c3)oc(=O)n4C)C2)n1 (stereo not drawn)	m5-HT2A agonist 21 | OPRM1 ag inactive | HTR2A ag conf inactive
COc1ccc(/C=N/NC(=O)CCc2nc3ccccc3[nH]2)cc1	m5-HT2A agonist 16 | OPRM1 ag inactive | HTR2A ag conf inactive
CCOC(=O)C1=CN(Cc2ccc(OC)cc2)C=C(C(=O)OCC)C1c1cccs1	m5-HT2A agonist 16 | OPRM1 ag inactive | HTR2A ag conf inactive
COc1cccc2c1cc1c(=O)n(CC(=O)N3CCC(C)CC3)nc(C)n12	m5-HT2A agonist 17 | OPRM1 ag inactive | HTR2A ag conf 57
COc1ccc(/C=C/C(=O)NC(=S)N2CCN(C)CC2)cc1	none
CCCNC(=O)c1cc(C2CCCCN2C(=O)c2cc(OC)c(C)c(OC)c2)on1 (stereo not drawn)	m5-HT2A agonist 16 (no result: APJ ag, APJ antagonist, CCR6 antagonist) | OPRM1 ag inactive | HTR2A ag conf inactive
O=C(Nc1ccc2cn[nH]c2c1)c1c(Cl)cccc1Cl	none
CCN(CC)C(=O)C1=C(C)N(Cc2ccc(OC)cc2)C(=O)C(CC(=O)NCCc2ccccn2)C1 (stereo not drawn)	none (no result: APJ ag, APJ antagonist, CCR6 antagonist)
COc1ccc(NC(=O)Cc2nc3ccccc3[nH]2)cc1	m5-HT2A agonist 85 | OPRM1 ag inactive | HTR2A ag conf inactive
O=S(=O)(c1ccc(Cl)cc1)N1CCC(N2CCOCC2)CC1	none
Cc1cc(=O)c(C(=O)Nc2cccc(C(=O)NC3CC3)c2)nn1-c1ccccc1Cl	m5-HT2A agonist 15 | OPRM1 ag inactive | HTR2A ag conf inactive
CCCS(=O)(=O)NC(=O)C1(C)CCCN(C(=O)c2cc(-c3cccs3)oc2C)C1 (stereo not drawn)	none (no result: APJ ag, APJ antagonist, CCR6 antagonist)
CCOC(=O)c1ccc(NC(=O)CSCC(=O)OCC(=O)c2ccccc2)cc1	m5-HT2A agonist 15 | OPRM1 ag inactive | HTR2A ag conf inactive
COc1ccc2oc(C(=O)Nc3nc4ccccc4[nH]3)c(C)c2c1	m5-HT2A agonist 149 | OPRM1 ag inactive | HTR2A ag conf 56
C[C@H]1CCCCO[C@H](CN(C)Cc2ccccc2)[C@@H](C)CN([C@@H](C)CO)C(=O)c2cc(NC(=O)CCC(F)(F)F)ccc2O1	m5-HT2A agonist 23 (no result: APJ ag, APJ antagonist, CCR6 antagonist) | OPRM1 ag inactive | HTR2A ag conf inactive
c1ccc(CCNc2ccc3nncn3n2)cc1	m5-HT2A agonist 16 | OPRM1 ag inactive | HTR2A ag conf inactive
O=C(/C=C/c1ccc(F)cc1)NC(=S)N1CCN(Cc2ccccc2)CC1	none
Cc1ccc(Nc2ccc3nonc3c2[N+](=O)[O-])cc1	none
O=S(=O)(c1ccc(Cl)cc1)N1CCCC(c2nc(-c3ccc(F)cc3)no2)C1 (stereo not drawn)	none

Screening data from PubChem.
